Measurements as given in ChEMBL document CHEMBL3232882, “N-Acyl-phosphoramidates as potential novel form of gemcitabine prodrugs” (Bioorg Med Chem, 2014).
Activity calls are given as the source filed them. The calls are words filed in the database; no cut-off is given here.

How the values were obtained:
Escherichia coli [1] = test: Activity of Escherichia coli DNA polymerase 1 without 3' to 5'-exonucleolytic activity after 2 hrs by single base extension reaction based electrophoresis method
Method in brief: (§1)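 Test compound with KF+ or KF- (1U) in 0.05 M Tris-HCl pH 8.0, 5 mM MgCl2, 1 mM DTT, 2 h at 37 °C, then heat-denatured. Read-out was 20% PAGE/7 M urea, autoradiography and quantitation of n+1 product; dCTP reaction served as control.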

Thermococcus sp. 9oN-7 [2] = test: Activity of Thermococcus sp. 9oN-7 therminator DNA polymerase after 2 hrs by single base extension reaction based electrophoresis method
[3] = target: Adenosine 5'-monophosphoramidase HINT1 (Oryctolagus cuniculus, UniProt P80912); test: Stability assessed as rabbit recombinant HINT1-mediated compound hydrolysis at 1 mM after 22 hrs by RP-HPLC analysis; type: ADME; conditions: 1000 µM
Method in brief: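 Recombinant Hint-1 was expressed from pSGA02-HINT in E. coli BL21, purified on AMP-agarose, and dialysed into 20 mM Tris pH 7.5/150 mM NaCl. Substrate 1 mM in 20 mM Na-HEPES pH 7.2, 0.5 mM MgCl2 with rHint-1, 22 h at 37 °C. Analysed by C18 RP-HPLC at 260 nm via peak integration; mean ± SE of at least duplicate.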

K562 = test: Cytotoxicity against human K562 cells assessed as reduction of cell survival after 48 hrs by MTT assay; type: functional, cell-based; conditions: K562, 48 h
Method in brief: (§2)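 HUVEC (from fresh umbilical cords, gelatin-coated dishes, RPMI 1640 with 20% FBS, heparin, ECGF) and K562 (RPMI 1640, 10% FCS) were seeded at 7×10^3 per well. After 24 h, exposure for 48 h to compounds from 100 mM aqueous stock, final 1 mM down to 1×10^-6 mM. MTT read at 570/650 nm; untreated = 100%; IC50 from dose-response curves, mean of 2 experiments in triplicate.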

HUVEC = test: Cytotoxicity against HUVEC assessed as cell after 48 hrs by MTT assay; type: cell-based; conditions: Homo sapiens; method in brief: as §2
HeLa [4] = test: Cytotoxicity against human HeLa cells assessed as reduction of cell survival after 72 hrs by MTT assay; type: functional, cell-based
Method in brief: (§3)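 HeLa seeded at 7×10^3 and CFPAC at 10^4 per well in RPMI 1640 with 10% FCS under 5% CO2. After 24 h, exposure to compounds (aqueous 100 mM stock; final 1 mM to 1×10^-6 mM) for 72 or 96 h. MTT 2 h, formazan dissolved in 20% SDS/50% DMF pH 4.7, A570/650. Untreated cells = 100%; IC50 from dose-response curves, 2 independent experiments in triplicate.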

HeLa [5] = test: Cytotoxicity against human HeLa cells assessed as reduction of cell survival after 96 hrs by MTT assay; type: functional, cell-based; method in brief: as §3
CFPAC-1 = test: Cytotoxicity against human CFPAC-1 cells assessed as reduction of cell survival after 96 hrs by MTT assay; type: functional, cell-based; conditions: CFPAC-1, 96 h; method in brief: as §3
Escherichia coli [6] = test: Activity of Escherichia coli DNA polymerase 1 with 3' to 5'-exonucleolytic activity after 2 hrs by single base extension reaction based electrophoresis method; method in brief: as §1
[7] = Inhibition of Escherichia coli DNA polymerase 1 with 3' to 5'-exonucleolytic activity using dCTP as substrate assessed as single base extension reaction after 2 hrs
Method in brief: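 Compound (0.4–2.0 mM; 1- to 5-fold over dCTP) added together with 0.4 mM dCTP in 0.05 M Tris-HCl pH 8.0, 5 mM MgCl2, 1 mM DTT, 2 h at 37 °C. The n+1 product was quantified after 20% PAGE/7 M urea and autoradiography; EC50 is the concentration giving 50% inhibition.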

[8] = target: T1, HINT1 (adenosine 5'-monophosphoramidase) (Homo sapiens, UniProt P49773); test: Stability in human HeLa cell lysate assessed as HINT-1-mediated phosphoramidase activity by measuring compound remaining at 1 mM after 22 hrs by RP-HPLC analysis relative to control; type: ADME, cell-based; conditions: read-out: Stability
Method in brief: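 HeLa lysate from confluent cells, sonicated in PBS with protease inhibitors. Substrate 1 mM in 20 mM Na-HEPES pH 7.2, 0.5 mM MgCl2, 22 h at 37 °C. Ice-quenched, heat-denatured, centrifuged. C18 RP-HPLC (acetonitrile 0–8% in 0.1 M TEAB pH 7.4) at 260 nm; intact substrate quantified by peak integration; mean ± SE of at least duplicate.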

[9] = target: T1, HINT1 (adenosine 5'-monophosphoramidase); test: Stability in human K562 cell lysate assessed as HINT-1-mediated phosphoramidase activity by measuring compound remaining at 1 mM after 22 hrs by RP-HPLC analysis relative to control; type: ADME, cell-based; conditions: read-out: Stability
Method in brief: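 K562 lysate from confluent cells, scraped and sonicated in PBS with protease inhibitors. Substrate 1 mM in 20 mM Na-HEPES pH 7.2, 0.5 mM MgCl2, with lysate protein, 22 h at 37 °C. Quenched on ice, heat-denatured, centrifuged. Supernatant analysed by C18 RP-HPLC (0–8% acetonitrile in 0.1 M TEAB pH 7.4, 20 min) at 260 nm. Peaks integrated; products identified by co-injection; mean ± SE, at least duplicate.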

Thermococcus sp. 9oN-7 [10] = test: Inhibition of Thermococcus sp. 9oN-7 therminator DNA polymerase assessed as single base extended product level after 1 hr by single base extension reaction based electrophoresis method; parameters: concentration or dose not given beside the values

T1 sequence (P49773 whole entry): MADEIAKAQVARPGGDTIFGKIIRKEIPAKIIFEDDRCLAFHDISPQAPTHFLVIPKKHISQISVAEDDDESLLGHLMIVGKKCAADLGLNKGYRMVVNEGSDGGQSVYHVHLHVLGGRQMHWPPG
Chain of Adenosine 5'-monophosphoramidase HINT1 (P80912 whole entry): as the sequence (P49773 whole entry) above, with R37Q, V65A, D69A, N91K, H122N counted along it

Compound	Activity (Escherichia coli [1])	Activity (Thermococcus sp. 9oN-7 [2])	Stability [3]	IC50 (K562) [µM]	IC50 (HUVEC) [µM]	IC50 (HeLa [4]) [µM]	IC50 (HeLa [5]) [µM]	IC50 (CFPAC-1) [µM]	Activity (Escherichia coli [6])	EC50 [7] [µM]	remaining at 22 h, 1000 µM [8] [%]	remaining at 22 h, 1000 µM [9] [%]	Activity (Thermococcus sp. 9oN-7 [10]) [%]
Nc1ccn([C@@H]2O[C@H](COP(=O)(S)NC(=O)c3cccnc3)[C@@H](O)C2(F)F)c(=O)n1 (some centres not stated)	inactive	inactive	Stable	> 1000	> 1000	> 1000	500	62.5	inactive	280	100	93.4	100
CC(=O)NP(=O)(S)OC[C@H]1O[C@@H](n2ccc(N)nc2=O)C(F)(F)[C@@H]1O (some centres not stated)	inactive	inactive	Stable	500	> 1000	> 1000	700	475	inactive	> 2000	100	88.4	100
Nc1ccn([C@@H]2O[C@H](COP(=O)(O)NC(=O)c3cccnc3)[C@@H](O)C2(F)F)c(=O)n1	inactive	inactive	Stable	> 1000	50	10	1.4	0.4	inactive	750	95.5	86.8	100
CC(=O)NP(=O)(O)OC[C@H]1O[C@@H](n2ccc(N)nc2=O)C(F)(F)[C@@H]1O	inactive	inactive	Stable	0.5	0.09	15	1	0.42	inactive	710	94.1	85.1	100
